# PubChem BioAssay
# Activity calls are given as the source filed them.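 The calls were made as follows: active = current rise at least 3 SD above the untreated control mean in each of two repeat wells; inactive = the rest.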
# Target: Potassium voltage-gated channel subfamily KQT member 1 (Homo sapiens) (UniProt P51787)
# Assay: KCNQ1 activators by electrophysiology – IonWorks patch clamp, KCNQ1-CHO cells, orthogonal assay for KCNQ1 potentiator project, confirmation (AID 493184);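 as to current potentiation: percent change of the same well's current before compound addition so 0% = no change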
# Conditions: automated patch clamp current, at 10 µM; active compounds read high
# In short: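 Probe or stimulus: depolarizing pulse to +40 mV from -90 mV; Material: CHO cells carrying KCNQ1; Compound: one dose, 10 µM final; Signal: automated voltage clamp, amphotericin B perforated patch; Read-out basis: percent current increase versus pre-compound level; Buffer or medium: pH 7.4 external bath; Replication: duplicates.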
# Potassium voltage-gated channel subfamily KQT member 1 (Homo sapiens), sequence (P51787 whole entry, looked up): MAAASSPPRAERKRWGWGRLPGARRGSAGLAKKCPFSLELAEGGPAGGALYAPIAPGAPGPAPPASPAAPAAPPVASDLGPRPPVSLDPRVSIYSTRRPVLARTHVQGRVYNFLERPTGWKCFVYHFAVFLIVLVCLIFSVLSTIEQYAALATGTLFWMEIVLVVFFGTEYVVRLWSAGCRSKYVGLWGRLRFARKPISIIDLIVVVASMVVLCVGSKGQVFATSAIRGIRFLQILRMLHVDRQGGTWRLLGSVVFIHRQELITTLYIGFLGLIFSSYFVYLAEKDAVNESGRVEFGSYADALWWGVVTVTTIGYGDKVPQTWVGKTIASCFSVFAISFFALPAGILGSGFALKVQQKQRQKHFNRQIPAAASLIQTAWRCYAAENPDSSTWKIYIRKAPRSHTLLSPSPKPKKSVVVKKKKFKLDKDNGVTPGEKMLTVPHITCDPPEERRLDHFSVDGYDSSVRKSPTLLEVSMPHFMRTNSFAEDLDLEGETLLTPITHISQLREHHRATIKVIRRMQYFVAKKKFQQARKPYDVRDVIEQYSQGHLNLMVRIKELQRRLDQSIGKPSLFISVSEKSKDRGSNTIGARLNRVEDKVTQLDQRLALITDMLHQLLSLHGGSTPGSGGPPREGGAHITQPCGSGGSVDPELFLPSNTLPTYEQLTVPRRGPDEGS
Structure (SMILES),outcome,current potentiation
O=C1CC(O)(C(F)(F)F)Oc2c1ccc1ccccc21 (stereo not given),inactive,
CCCc1ccc(OCC(=O)NNC(=S)NC(=O)c2ccco2)cc1,inactive,
CCCOc1ccc(C(=O)NC(=S)NNC(=O)c2c(-c3ccccc3)noc2C)cc1,inactive,
Cc1cccc(C(=O)NC(=S)NNC(=O)c2cccs2)c1,,22.2% (active)
CC(C)(C)c1ccc(C(=O)NC(=S)NNC(=O)c2cccs2)cc1,inactive,
